Assay results taken from publication PMC3394096 (Investigational New Drugs, 2011).
“Also recorded” adds a separate entry of the source. Marks after values point to notes of the source that are not given here.

What was measured:
KSP = details: read-out: IC50 (KSP); background statement, ref not given; cited from earlier work
[1] = Phase I urinary recovery of unchanged drug; assay type: in vivo, human; details: on average, at the highest dose levels
Procedure, shortened: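 Urine collected during the 24 h infusion at 0–4, 4–8, 8–12 and 12–24 h, then at 24–28, 28–32, 32–36 and 36–48 h from infusion start. Unchanged test compound concentration and urine volume per interval gave total urinary recovery as percentage of dose. Calculated for subjects at the highest dose levels.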

[2] = system: human ovarian carcinoma cells; details: treated human ovarian carcinoma cells; cited from earlier work
A2780 (ovarian cancer) = details: cited from earlier work
[3] = Phase I safety, dose-limiting toxicity and maximum tolerated dose; assay type: in vivo, human
xenograft tumors = details: mice, multi-dose regimen; background statement, ref not given; cited from earlier work
solid tumors = assay: Phase I tumor response; assay type: in vivo, human
Procedure, shortened: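 Patients with measurable taxane-resistant solid tumors received a 24 h continuous IV infusion every 21 days, with serial radiologic assessments. At baseline, longest diameters were summed for up to five lesions per organ and ten in total. Lesions had to measure ≥20 mm by conventional techniques or ≥10 mm by spiral CT. Response and progression were graded by RECIST v1.0.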

[4] = Phase I plasma pharmacokinetics, 24-hour continuous IV infusion; assay type: in vivo, human
Procedure, shortened: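 Test compound given to patients as a 24 h continuous IV infusion in 21-day cycles. Plasma sampled predose, at 1, 3, 6, 12, 16 and 24 h, then at 24.5–96 h from infusion start. Extraction used pH 10.7 carbonate buffer with MTBE:hexane, then HPLC-MS/MS in positive ion mode; standard curve 1–200 ng/mL. t1/2 from an unweighted single-exponential fit to the log-linear terminal phase. AUC(0-∞) by linear up/log down with extrapolation. Clearance calculated as dose/AUC.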

KB-3-1 (cervical cancer) = details: cited from earlier work
other kinesins = details: background statement, ref not given; cited from earlier work
Ca125 antigen = assay: Phase I serum Ca125 antigen; assay type: in vivo, human; details: ovarian cancer patient with prolonged stable disease
HCT116 (colon cancer) = details: cited from earlier work
[5] = 12 mg/m^2/24 h, treatment-related, all cycles (n=47)
[6] = 17 mg/m^2/24 h, treatment-related, all cycles (n=47)
[7] = 24 mg/m^2/24 h, treatment-related, all cycles (n=47)
[8] = 48 mg/m^2/24 h, treatment-related, all cycles (n=47)

## CN1CC[C@H](N(C)C(=O)N2CC(c3cc(F)ccc3F)=C[C@@]2(CO)c2ccccc2)[C@H](F)C1 [MK-0731, (2S)-4-(2,5-difluorophenyl)-n-[(3R,4S)-3-fluoro-1-methylpiperidin-4-yl]-2-(hydroxymethyl)-N-methyl-2-phenyl-2,5-dihydro-1H-pyrrole-1-carboxamide]
KSP
  IC50: 2.2 nM
[1]
  dose recovered in urine as unchanged drug: less than 4%
[2]
  spindle pole separation: inhibits spindle pole separation
A2780 (ovarian cancer)
  proliferation: inhibits proliferation
[3]; 12 mg/m^2
  toxicities, part 1: no further toxicities were observed
[3]; [5]
  Leukopenia, Grade 2, %: 2.1%
  Neutropenia, Grade 2, %: 2.1%
  Vomiting, Grade 2, %: 2.1%
[3]; 17 mg/m^2, six patients
  DLT, part 1: none experienced DLT
[3]; 17 mg/m^2/24 h, 22 patients
  DLTs, part 2: no DLTs
[3]; [6]
  Hypophosphatemia, Grade 2, %: 2.1%
  Leukopenia, Grade 3, %: 2.1%
  Thrombocytopenia, Grade 2, %: 2.1%
[3]; [7]
  Leukopenia, Grade 2, %: 2.1%
  Neutropenia, Grade 2, %: 2.1%
  Neutropenia, Grade 3, %: 2.1%
[3]; [8]
  Hyperglycemia, Grade 3, %: 2.1%
  Hypocalcemia, Grade 2, %: 2.1%
  Hypophosphatemia, Grade 2, %: 2.1%
  Leukopenia, Grade 2, %: 2.1%
  Leukopenia, Grade 3, %: 2.1%
  Mucosal Inflammation, Grade 2, %: 2.1%
  Nausea, Grade 3, %: 2.1%
  Thrombocytopenia, Grade 2, %: 2.1%
  Vomiting, Grade 3, %: 2.1%
[3]; 24-hour IV infusion, 21-day cycles
  maximum tolerated dose: 17 mg/m^2
[3]; all doses
  neuropathy: without the development of neuropathy
Xenograft tumors
  growth of xenograft tumors: inhibited to a similar degree
Solid tumors; 17 mg/m^2/24 h, non-small cell lung cancer
  Number of cycles, patient with stable disease: 12 ^a cycles
Solid tumors; 17 mg/m^2/24 h, ovarian cancer
  Number of cycles, patient with stable disease: 11 ^a cycles
Solid tumors; 17 mg/m^2/24 h, part 2
  patients with prolonged stable disease: four
Solid tumors; all patients
  objective tumor response (RECIST): no objective tumor responses; also recorded: no partial or complete responses
[4]; 6 to 48 mg/m^2/24 h
  dose dependence of end of infusion concentrations and AUC: increase approximately dose proportionally; also recorded: increased approximately proportionately to the dose administered
[4]; at the MTD (17 mg/m^2/24 h)
  AUC (±SD): 10.5 (±7.3) μM × hour
  clearance (±SD): 153 mL/min
KB-3-1 (cervical cancer)
  proliferation: inhibits proliferation
Other kinesins
  selectivity for KSP compared with other kinesins: > 20,000 fold
Ca125 antigen
  levels of the Ca125 antigen: No decreases
HCT116 (colon cancer)
  proliferation: inhibits proliferation

## CC(=O)O[C@H]1C(=O)[C@@]2(C)[C@H]([C@H](OC(=O)c3ccccc3)[C@]3(O)C[C@H](OC(=O)[C@H](O)[C@@H](NC(=O)c4ccccc4)c4ccccc4)C(C)=C1C3(C)C)[C@]1(OC(C)=O)CO[C@@H]1C[C@@H]2O [paclitaxel, reference compound]
Xenograft tumors
  growth of xenograft tumors: inhibited to a similar degree
